Measurements: ChEMBL document CHEMBL2434937, “Monoamine oxidase inhibitory activity of 3,5-biaryl-4,5-dihydro-1H-pyrazole-1-carboxylate derivatives” (Eur J Med Chem, 2013)

Columns and labels:
[1] = biological target: T1, Amine oxidase [flavin-containing] A (Homo sapiens, UniProt P21397); assay: Reversible inhibition of human recombinant MAO-A expressed in baculovirus infected […] insect cells at 300 nM after 1 hr by centrifugation-ultrafiltration method
T1 sequence (P21397 whole entry): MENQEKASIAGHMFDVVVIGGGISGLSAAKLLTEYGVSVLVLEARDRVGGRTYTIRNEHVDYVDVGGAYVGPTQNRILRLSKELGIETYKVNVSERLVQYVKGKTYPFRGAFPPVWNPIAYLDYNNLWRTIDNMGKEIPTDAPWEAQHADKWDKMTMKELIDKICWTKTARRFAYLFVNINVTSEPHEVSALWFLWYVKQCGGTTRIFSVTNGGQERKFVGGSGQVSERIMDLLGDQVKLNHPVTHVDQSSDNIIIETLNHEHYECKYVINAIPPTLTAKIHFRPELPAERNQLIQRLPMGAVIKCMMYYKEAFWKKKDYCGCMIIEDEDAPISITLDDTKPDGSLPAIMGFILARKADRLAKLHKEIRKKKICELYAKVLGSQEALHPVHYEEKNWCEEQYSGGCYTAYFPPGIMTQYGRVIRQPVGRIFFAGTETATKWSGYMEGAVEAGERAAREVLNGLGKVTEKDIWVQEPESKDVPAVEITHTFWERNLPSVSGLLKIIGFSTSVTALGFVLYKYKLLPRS
Procedure, shortened: (§1)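 Recombinant hMAO-A (baculovirus-infected BTI insect cells) preincubated with a single inhibitor concentration in 0.05 M sodium phosphate, pH 7.4, 1 h at 37°C. One aliquot kept at 4°C unwashed. Remainder ultrafiltered (30 kDa membrane, 9000x g, 20 min, 4°C), resuspended and spun twice more. Activity by Amplex Red/HRP H2O2 fluorescence. Percent inhibition vs vehicle controls, with and without washing.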

[2] = biological target: T1, Amine oxidase [flavin-containing] A; assay: Reversible inhibition of human recombinant MAO-A expressed in baculovirus infected […] insect cells at 300 nM incubated for 1 hr followed by compound washout by centrifugation-ultrafiltration method; procedure, shortened: as §1

Q: What does the source list for `O=C(NCCN1CCOCC1)c1ccc(Cl)cc1` [MOCLOBEMIDE]?
A: inhibition at 0.3 µM [1]: 89%; inhibition at 0.3 µM [2]: 9.56%
